# Source: PubChem
# Ecoli WT expand: growth inhibitors of wild-type E. coli, primary screen, strain BW25113, expanded library, OD600; OD600 absorbance; growth inhibition, % at 100 µM; 0.15% of 98,000 active;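 active = growth inhibition above about 50% at one test dose, limit read from the data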;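 also: growth measured after 20 h incubation at 37 °C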
# tolC growth inh: growth inhibitors of E. coli tolC mutant, primary screen, strain BW25113 ΔtolC::kan, 384-well; OD615; growth inhibition, % at 10 µM (by protocol); 2.2% of 65,000 active;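 active = growth inhibition at or above a cutoff equal to the mean over every tested compound plus 3 SD, cut at about 60% in these data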;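 also: growth measured after 20 h incubation at 37 °C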
#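 Doses: one dose of 10 µM final / Material: E. coli BW25113 ΔtolC::kan, tolC deletion mutant strain / Buffer or medium: LB with kanamycin 50 µg/mL / Evaluation: percent growth inhibition / Detection: optical density read at 615 nm / Incubation: 37 °C, 20 h exposure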
# PostGolgi yeast: phenotypic screen on post-Golgi transport, primary screen; post-Golgi transport phenotypic cell assay; inhibition, % at 10 µM; 0.9% of 98,000 active; AID 739, 2007;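 also: yeast cells grown in 1536-well plates; yeast grown about 18 h at 30C before absorbance read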
# HER2 expr 66K: inhibitors of Her2 protein expression, primary screen, SKBR-3 cells, AlphaScreen, 66K library. HER2 level % of control, % at 10 µM. Receptor tyrosine-protein kinase erbB-2 (Homo sapiens), P04626. AID 645, 2007. 0.69% of 65,000 active. SKBR-3 HER2 protein level, 18-24 h; active compounds read low;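 active = HER2 level under 5% of the carrier-only control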;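 also: lower value means stronger loss of Her2 protein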
# PostGolgi ctrl: growth inhibition of yeast control strain, primary screen, counter-screen for post-Golgi transport modulator project; efflux-deficient yeast background strain, growth absorbance A615, 16 h; 5% of 98,000 active; inhibition, % at 10 µM; AID 738, 2007
# Hits are given with their value; – = inactive; · = no result shown. Sampled rows, rich in hits. Any-hit rate of the full collection: about 6.6%. Rule as the data show it, unless noted: active = inhibition above about 30%; inactive = the rest.
SMILES,Ecoli WT expand,tolC growth inh,PostGolgi yeast,HER2 expr 66K,PostGolgi ctrl
COc1cc(CNCCc2ccc(F)cc2)ccc1OCc1ccc(Cl)nc1,–,·,–,·,–
Fc1ccccc1Cn1nnc(-c2ccc3c(c2)OCO3)n1,–,·,–,·,–
CC(=O)Nc1nonc1NC(C)=O,–,–,–,–,–
COc1ccc(-n2c(C)nc3c(cnn3-c3ccc(Cl)cc3)c2=O)cc1,–,75,–,–,–
Cc1ccc(Cn2ccc(NC(=O)c3cc(-c4ccc5c(c4)OCO5)on3)n2)cc1,–,–,–,–,35
N#C/C(C(=O)N1CCOCC1)=C1/SC=C(c2ccccc2)N1c1ccccc1,·,–,·,–,·
COc1ccccc1N1CCN(C(c2cccs2)c2nnnn2C2CCCC2)CC1 (configuration not stated),–,–,–,-30.2,–
CCCSc1nnc2nc(C)cc(C)n12,–,–,–,–,–
CCOC(=O)N1CCC(NS(=O)(=O)c2cc(Br)cnc2N)CC1,–,–,–,–,–
C=CCn1c(SCn2nnc3ccccc3c2=O)nnc1C1CCCCC1,–,–,–,–,32
O=S(=O)(Nc1ccc2c(c1)CCC2)c1cccs1,–,–,–,-26,–
COc1ccc(CN2CCN(c3ncccn3)CC2)c(OC)c1,–,–,–,–,42
COc1ccc(C)cc1NC(=O)CN1CCN(S(=O)(=O)c2ccc(Br)cc2)CC1,–,–,–,–,46
CC(C)COC(=O)c1cc(-c2ccc(/C=N/n3cnnc3)o2)ccc1Cl,–,–,–,–,36
Cc1ccc(NC(CNS(=O)(=O)c2ccc(Cl)cc2)c2ccccc2)cc1 (configuration not stated),–,·,–,·,31
O=C1OC(Oc2ccccc2)(c2ccccc2)c2ccccc21 (configuration not stated),–,·,–,·,32
COc1ccc(-c2nn(-c3ccccc3)cc2/C=N/N2C(=O)CSC2=S)cc1,–,·,86,·,85
O=[N+]([O-])c1cc(-c2cnc3ccccc3n2)ccc1Oc1ccc(F)cc1,–,·,–,·,–
CCc1ccc2oc(-c3cc(N)ccc3Cl)nc2c1,–,–,–,–,35.1
COC(=O)C1=C(N)c2c(F)cccc2C1(C#N)c1ccc(F)cc1 (configuration not stated),–,·,–,·,–
O=C(Nc1cccc(S(=O)(=O)c2cccc(NC(=O)C3CC3)c2)c1)C1CC1,–,94.0,–,–,–
Cc1cc(Cl)ccc1NC(=S)NCCC(c1ccccc1)c1ccccc1,–,·,–,·,–
Cc1ccc(C(=O)c2c(C)oc3c2C(=O)C(=O)c2ccccc2-3)cc1,–,·,–,·,–
O=C(CCl)N(c1ccc(Cl)cc1)c1c[nH]c2ccccc12,–,·,–,·,44.1
Cc1ccc(OCc2ccc(C(=O)Nc3c(C)nn(Cc4c(F)c(F)c(F)c(F)c4F)c3C)o2)c([N+](=O)[O-])c1,–,·,–,·,39
SMILES,Ecoli WT expand,tolC growth inh,PostGolgi yeast,HER2 expr 66K,PostGolgi ctrl
CC(=O)Nc1cccc(OCC(O)Cn2cnc3ccccc32)c1 (configuration not stated),–,–,–,–,–
CCN(CC)S(=O)(=O)c1ccc(C)c(NC(=O)COC(=O)c2ccc(C)c(S(=O)(=O)N3CCOCC3)c2)c1,–,·,–,·,–
COCCCNC(=O)c1cccc(C(=O)NCCCOC)c1,–,–,–,–,41
O=S(=O)(c1cccc(-c2csc(-c3cccnc3)n2)c1)N1CCCCC1,–,–,–,–,32.1
CCOC(=O)c1ccc(-n2c(C)nc3c(cnn3-c3ccc(Cl)cc3)c2=O)cc1,–,·,–,·,–
O=C(NCC1CCC(C(=O)O)CC1)c1cccnc1 (configuration not stated),–,–,–,–,–
O=S(=O)(NCc1ccco1)c1cccc2cccnc12,–,–,–,-16,–
CC(=O)c1cc(C(=O)Nc2ccccc2C(=O)O)oc1C,–,–,–,–,–
N=c1ncn(CC(O)CO)c2nc(N3CCOCC3)[nH]c12 (configuration not stated),–,·,–,·,–
Cc1nnc(SCc2nnc(-c3ccccc3Br)o2)n1-c1ccccc1,–,–,–,-12,–
Cc1noc(C)c1COC(=O)CCCc1c[nH]c2ccccc12,–,–,–,–,–
CN(C)c1ccc(-c2nnn(Cc3ccccc3Br)n2)cc1,–,–,–,–,31
Cc1cc(C(=O)COc2cccc(-n3cnnn3)c2)c(C)n1-c1ccccc1,–,–,–,–,–
CCOCCCNC(=O)C(c1ccc(OC)cc1)N(Cc1ccc2c(c1)OCO2)C(=O)CNC(C)=O (configuration not stated),–,–,–,-22,–
COc1ccc2c(C)cc(SCc3c(C)noc3C)nc2c1,–,·,–,·,32
Cc1ccnc(NC2c3ccccc3C(=O)N2Cc2ccccc2Cl)c1 (configuration not stated),–,–,–,–,–
CC(=O)Nc1cc(OC(C)=O)c2nonc2c1OC(C)=O,·,–,·,-6.9,·
Fc1ccc(NCc2nnc(SCc3nnc(-c4ccccc4)o3)n2Cc2ccccc2)cc1,–,–,46,–,–
CSc1nc2ccccc2n1Cc1c(Cl)cccc1Cl,–,·,–,·,34
CCOC(=O)c1cc2sc(C)cc2n1CC(=O)Nc1cccc(C)c1C,–,–,–,–,–
COc1cc(-c2nc3cnccn3c2Nc2ccc(C)cc2)ccc1O,–,·,–,·,34.2
COC(=O)C(CCCCNC(=O)OCc1ccccc1)NC(=O)CN (configuration not stated),–,–,32,–,–
Cc1ccc(-c2csc(N/N=C/c3ccco3)n2)cc1,–,·,–,·,33.8
Cc1cc(C)n(CC(O)Cn2c3ccc(Br)cc3c3cc(Br)ccc32)c(=O)n1 (configuration not stated),–,·,99,·,103
Cc1ccc(-c2noc(CCCC(=O)Nc3cccnc3)n2)cc1,–,–,–,–,–
SMILES,Ecoli WT expand,tolC growth inh,PostGolgi yeast,HER2 expr 66K,PostGolgi ctrl
CC(=O)N1CCN=C1SCc1ccc(Cl)cc1,–,–,–,–,35
CCc1ccc2[nH]c(=O)c(C(c3nnnn3CCOC)N3CCN(c4ccc(F)cc4)CC3)cc2c1 (configuration not stated),–,78,–,–,–
CC(=NCc1ccco1)c1c(C)[nH]n(-c2nc3ccccc3s2)c1=O,–,–,–,–,–
COc1ccc2[nH]c(=O)c(C(c3nnnn3CC3CCCO3)N3CCc4ccccc4C3)cc2c1 (configuration not stated),–,–,–,–,38
CCN=c1scc(-c2ccc3c(c2)NC(=O)CO3)n1N=C1CCCC1,–,–,–,–,–
CC1CCCN(S(=O)(=O)c2ccc(NC(=O)c3cccc(-n4cnnn4)c3)cc2)C1 (configuration not stated),–,73,–,–,–
CCN(CC)CC(O)COCCC12CC3CC(CC(C3)C1)C2 (configuration not stated),–,·,–,·,–
